Screening results: PubChem, The Scripps Research Institute Molecular Screening Center
This is a sample that favours compounds with a hit; in the whole collection about 2.1% have one here.
M5 antag – CHRM5 antagonism in calcium assay. P08912. CHO-hM5 cells, Fluo-8 calcium fluorescence, ACh EC80. inhibition, % at 3 µM. 360,000 compounds, 0.59% hits. AID 624040;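 active = inhibition above a per-plate cutoff, the mean of that plate's test compounds plus 3 SD, cut at about 27% in these data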;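 note: 0% = acetylcholine EC80 with DMSO and 100% = DMSO without agonist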
Target sequence (P08912 whole entry, looked up): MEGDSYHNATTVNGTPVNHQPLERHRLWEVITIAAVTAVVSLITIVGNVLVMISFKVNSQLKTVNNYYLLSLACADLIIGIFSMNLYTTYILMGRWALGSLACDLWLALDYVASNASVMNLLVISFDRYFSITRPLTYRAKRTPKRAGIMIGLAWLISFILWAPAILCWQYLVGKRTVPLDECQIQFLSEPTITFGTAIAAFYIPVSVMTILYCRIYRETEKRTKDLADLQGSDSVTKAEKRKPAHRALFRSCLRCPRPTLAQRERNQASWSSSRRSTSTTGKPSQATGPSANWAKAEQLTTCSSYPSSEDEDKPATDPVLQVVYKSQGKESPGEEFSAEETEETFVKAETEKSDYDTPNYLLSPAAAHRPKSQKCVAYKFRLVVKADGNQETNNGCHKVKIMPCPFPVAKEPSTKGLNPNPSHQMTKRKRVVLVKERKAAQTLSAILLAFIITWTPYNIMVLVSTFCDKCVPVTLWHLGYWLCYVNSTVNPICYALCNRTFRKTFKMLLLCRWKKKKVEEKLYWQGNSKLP
M1 antag – human CHRM1 antagonism. P11229. CHO-K1 hM1, Fluo-8 calcium fluorescence, ACh EC80 antagonist. inhibition, % at 3 µM. 360,000 compounds, 1.3% hits. AID 588852;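 active = percent inhibition above its own plate's cutoff, namely the mean of that plate's compound wells plus 3 SD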;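 note: peak over basal fluorescence ratio during 140 s after agonist addition; 0% = ACh EC80 plus DMSO and 100% = DMSO alone without agonist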
M5 PAM – CHRM5 positive allosteric modulation | P08912 | CHO-K1 hM5, Fluo-8 calcium, ACh EC20 PAM; 0% = ACh EC20, 100% = ACh EC100 | activation, % at 3 µM | 360,000 compounds, 0.3% hits;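 active = activation above the run cutoff, the mean activation of all test compounds plus 3 SD, cut at about 18% in these data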
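Assay system: CHO-K1 hM5 cells / Incubation: Fluo-8 loading 80 min at 37 °C plus 30 min room temperature / Technique: Fluo-8 calcium dye fluorescence, kinetic read / Repeats: single replicate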
CHRM1 agonist – agonists of human M1 muscarinic receptor; AID 588814; CHO-K1 hM1, Fluo-8 calcium fluorescence, agonist mode; 0% DMSO, 100% acetylcholine EC100; P11229; activation, % at 3 µM; 360,000 compounds, 0.33% hits;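 active = activation above the run's mean compound activation plus 3 SD, cut at about 16% in these data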;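 note: peak over basal fluorescence ratio within a 140 s kinetic read after compound addition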
CHRM1 PAM – potentiates human M1 receptor response to acetylcholine | activation, % at 3 µM | CHO-K1 hM1, Fluo-8 calcium fluorescence, ACh EC20; 0% = ACh EC20, 100% = maximal ACh | P11229 | 360,000 compounds, 0.088% hits; in the data active = activation above about 19%, passing the limit was not always enough
M5 ag – CHRM5 agonism in calcium assay. activation, % at 3 µM. 360,000 compounds, 0.19% hits. CHO-K1 hM5 cells, Fluo-8 calcium fluorescence; 0% DMSO wells, 100% maximal acetylcholine response. P08912. AID 624037;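 active = activation above the run's mean over test compounds plus 3 SD, cut at about 23% in these data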;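 note: signal is peak over basal fluorescence ratio across the kinetic read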
Active calls of the source: *; . = no result shown; ! = repeats disagree.

SMILES	M5 antag	M1 antag	M5 PAM	CHRM1 agonist	CHRM1 PAM	M5 ag
CC(Cc1ccccc1Sc1ccc(O)cc1)N(C)C (stereo not given)	90.8*	82.8*	-21.4	-4.3	-23.0	-5.5
NC1CCCCC1N=Cc1c(O)n(Cc2ccc(F)cc2)c(=O)[nH]c1=O (stereo not given)	1.8	-8.1	1.3	-4.2	0.6	-1.4
COC(=O)C1=C(c2cc3ccccc3o2)C[C@@H]2CC[C@H]1N2C(=O)NCc1ccccc1	16.7	14.4	-10.9	-12.4	-28.8	-11.9
COc1ccccc1OCC#CCN1CCCC1	11.0	90.3*	-23.2	-6.9	-21.8	-15.5
COc1cc(Br)cc(CN2CCN(C)CC2)c1O	9.8	59.3*	-19.8	-14.5	-32.1	-6.3
C[N+]1(C)C2CCC1CC(OC(=O)c1ccco1)C2 (stereo not given)	-6.1	3.2	-0.8	-6.9	-4.2	-18.9
COc1ccc(F)cc1C(=O)C1CCCN(Cc2ccc(O)cc2)C1 (stereo not given)	-0.2	-21.8	8.4	-7.5	10.4	-3.7
COc1ccc(C(=O)C2CCCN(CCc3ccccc3)C2)cc1OC (stereo not given)	3.5	54.7*	-6.9	-11.1	-31.6	-3.1
CCCOc1ccccc1NP(=O)(Oc1ccccc1)Oc1ccccc1	11.2	2.4	-3.5	0.6	2.1	-3.6
O=c1[nH]c(=O)n(Cc2ccc(F)cc2)c(O)c1C=NCC1CCCO1 (stereo not given)	-17.6	-22.4	37.8*	2.4	9.9	0.1
CNC(=O)Oc1cccc(-c2cn3cc(Cl)ccc3n2)c1	2.9	8.8	-2.4	-1.0	27.2*	0.0
CN(C)c1ccc(C=C2C(=O)NC(=S)NC2=O)cc1	6.2	-11.1	1.7	-0.8	4.6	1.2
CCN(CC)c1ccc(CNCCc2ccccc2F)cc1	10.8	56.4*	3.0	-8.0	-27.5	-9.5
CCN1/C(=C/C=C/C2=[N+](CC)c3ccccc3C2(C)C)C(C)(C)c2ccccc21	97.0*	100.3*	-23.6	460.4*	-27.9	500.5*
O=C(Nc1ccc(F)cc1)OC1CN2CCC1CC2 (stereo not given)	12.9	33.4	-16.2	-9.0	-18.6	-22.0
CC(=NCCCO)c1c(O)[nH]c(=O)[nH]c1=O	0.8	6.1	-4.8	-0.5	3.1	-1.7
O=[N+]([O-])c1cc(Cl)c(Cl)cc1Cl	-3.2	22.3*	2.3	-0.7	-13.9	2.8
CC(=O)OC1(c2ccccc2)CCN(C2CCCCC2)CC1C (stereo not given)	14.8	31.4*	-21.2	-7.1	-22.8	-0.6
O=P(Nc1ccccc1)(Oc1ccccc1)Oc1ccccc1	14.0	36.9*	-26.0	-3.2	-17.4	4.5
CC1CN1c1cc2c(c3c1ccn3C)C1CCC2C1 (stereo not given)	-2.2	-46.8	3.4	-0.1	25.6*	0.9
CC1(CCCc2ccc(N(CCCl)CCCl)cc2)NC(=O)NC1=O (stereo not given)	5.8	-0.6	-4.5	-2.6	0.5	2.6
Cc1ccc(C(=O)C2CN3CCC2CC3)cc1 (stereo not given)	2.9	27.7*	-18.0	1.0	-7.2	-9.2
COC(=O)C1=C(c2ccc(C(C)=O)cc2)C[C@@H]2CC[C@H]1N2C(=O)NC1CCCCC1	-2.7	3.1	4.2	-3.8	5.7	1.3
COc1ccccc1-n1c(-c2ccccc2)nc2ccccc2c1=O	-7.0	-16.3	-8.1	-2.2	5.3	-0.2
CC1(C)CSC(=NCc2ccccc2)N1	9.3	15.9	-18.8	11.8	-16.3	26.0*
SMILES	M5 antag	M1 antag	M5 PAM	CHRM1 agonist	CHRM1 PAM	M5 ag
O=c1[nH]c(=S)n(CCC2=CCCCC2)c(O)c1C=NCCCn1ccnc1	9.7	30.4*	-19.1	-5.3	-17.4	-8.0
O=[N+]([O-])c1nccn1CC(O)CN1CC1 (stereo not given)	2.8	6.2	-3.0	14.6	9.7	0.3
O=C1N(c2ccccc2)C(c2cccnc2)N2CCCN12 (stereo not given)	15.5	-10.2	0.0	-5.2	7.7	0.4
Clc1ccc(OCC#CCN2CCCCCC2)cc1	35.3*	48.9*	-30.3	-5.5	-21.9	-14.8
CN1/C(=C\C=Nc2ccccc2)C(C)(C)c2ccccc21	5.1	10.4	-11.8	-3.3	-5.1	-6.7
CSc1ccc(C(=O)C2CCCN(Cc3cccnc3)C2)cc1 (stereo not given)	17.9	33.9*	-20.7	-12.8	-32.9	-8.6
CC(=O)N1CCN(Cc2ccc(Cl)nc2)CC1	2.2	-2.3	-2.1	-2.7	28.4*	-1.1
C[N+]1(C)C2CC(OC(=O)[C@H](CO)c3ccccc3)CC1C1OC12 (stereo not given in full)	98.6*	.	-18.1	.	.	-1.6
COc1ccc(Br)cc1CN1CCN(CCO)CC1	-1.9	2.7	5.4	-11.3	-2.1	-3.8
CCN(CC)CCOC(=O)c1ccc(N=Cc2c(O)[nH]c(=O)[nH]c2=O)cc1	1.0	22.2*	-14.1	-7.4	-15.2	-13.7
O=c1c2ccccc2nc(Cc2ccccc2)n1-c1cccc(O)c1	0.6	-7.5	5.2	-1.4	7.7	-2.2
CCOC(=O)[C@]12Cc3ccc(C)cc3[C@H]1N(C1CCCCC1)C(=O)c1ccccc12	6.3	.	13.2	.	.	10.5
Cc1nc2cc(-c3ccccc3)nn2c(C)c1CCC(=O)N1CCC2(CC1)OCCO2	-6.7	3.4	11.1	-0.9	2.0	1.0
O=C(C1CCC(=O)N1Cc1ccc(F)cc1)N1CCC2(CC1)OCCO2 (stereo not given)	-6.3	-4.6	8.4	-3.1	7.4	0.9
CC1=CC2OC3CC4OC(=O)C=CC=CC(=O)OCCC(C)C(O)C(=O)OCC2(CC1)C4(C)C31CO1 (stereo not given)	12.3	36.8*	-36.2	1.5	-17.8	6.3
O=[N+]([O-])c1cccc(CN2CC=C(c3ccc(F)cc3)CC2)c1	0.7	9.0	-4.0	-10.1	-15.1	-1.8
O=c1[nH]c2ccccc2n1C1CCN(C(c2ccccc2OC(F)(F)F)c2nnnn2Cc2ccccc2)CC1 (stereo not given)	10.5	-21.0	-10.7	6.8	12.2	2.0
